Tested on: HEK-293T
Experiment: Multiplex assay against HEK293T;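 as to Population Tubulin-Different-Phenotype (%): share of the cells with healthy nuclei that show this phenotype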
Assay type: toxicity, cell-based
Conditions: human
How it was run: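 Cells were classed with CellPathfinder machine-learning gating, first as Hoechst high-intensity objects or normal cells, then (normal cells) as healthy, pyknosed or fragmented nuclei, and finally (pyknosed cells) as mitotic or apoptotic. Staining of live cells at seeding used Hoechst33342, BioTracker Green Microtubule Cytoskeleton Dye, MitoTracker Red and Annexin V Alexa Fluor 680, with imaging on a CQ1 microscope at 37°C and 5% CO2 after compound addition. Tubulin, mitochondrial-mass and membrane-permeability phenotypes are per cents of healthy-nucleus cells.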

[1] = 12 h, 1 µM, compound concentration 1 uM, replicate 1
[2] = 12 h, 1 µM, compound concentration 1 uM, replicate 2
[3] = 12 h, 10 µM, compound concentration 10 uM, replicate 1
[4] = 12 h, 10 µM, compound concentration 10 uM, replicate 2
[5] = 24 h, 1 µM, compound concentration 1 uM, replicate 1
[6] = 24 h, 1 µM, compound concentration 1 uM, replicate 2
[7] = 24 h, 10 µM, compound concentration 10 uM, replicate 1
[8] = 24 h, 10 µM, compound concentration 10 uM, replicate 2
[9] = 48 h, 1 µM, compound concentration 1 uM, replicate 1
[10] = 48 h, 1 µM, compound concentration 1 uM, replicate 2
[11] = 48 h, 10 µM, compound concentration 10 uM, replicate 1
[12] = 48 h, 10 µM, compound concentration 10 uM, replicate 2

O=C(Cc1ccc(-c2ccc(OCCN3CCOCC3)cc2)cn1)NCc1ccccc1 [TIRBANIBULIN]
Population Apoptotic (%) [1]: 34% | Population Fragmented Nuclei (%) [1]: 17% | Population Healthy Nuclei (%) [1]: 21% | Population Hoechst High Intensity Objects (%) [1]: 12% | Population Membrane Permeable-Phenotype (%) [1]: 0% | Population Mitochondria Different-Phenotype (%) [1]: 58% | Population Mitotic Cells (%) [1]: 65% | Population Normal (%) [1]: 87% | Population Pyknosed Nuclei (%) [1]: 61% | Population Tubulin-Different-Phenotype (%) [1]: 2% | Total Cell Count [1]: 193 | Population Apoptotic (%) [2]: 16% | Population Fragmented Nuclei (%) [2]: 8% | Population Healthy Nuclei (%) [2]: 30% | Population Hoechst High Intensity Objects (%) [2]: 2% | Population Membrane Permeable-Phenotype (%) [2]: 10% | Population Mitochondria Different-Phenotype (%) [2]: 23% | Population Mitotic Cells (%) [2]: 83% | Population Normal (%) [2]: 97% | Population Pyknosed Nuclei (%) [2]: 60% | Population Tubulin-Different-Phenotype (%) [2]: 11% | Total Cell Count [2]: 231 | Population Apoptotic (%) [3]: 52% | Population Fragmented Nuclei (%) [3]: 20% | Population Healthy Nuclei (%) [3]: 21% | Population Hoechst High Intensity Objects (%) [3]: 18% | Population Membrane Permeable-Phenotype (%) [3]: 0% | Population Mitochondria Different-Phenotype (%) [3]: 79% | Population Mitotic Cells (%) [3]: 47% | Population Normal (%) [3]: 81% | Population Pyknosed Nuclei (%) [3]: 58% | Population Tubulin-Different-Phenotype (%) [3]: 27% | Total Cell Count [3]: 169 | Population Apoptotic (%) [4]: 17% | Population Fragmented Nuclei (%) [4]: 5% | Population Healthy Nuclei (%) [4]: 28% | Population Hoechst High Intensity Objects (%) [4]: 5% | Population Membrane Permeable-Phenotype (%) [4]: 2% | Population Mitochondria Different-Phenotype (%) [4]: 23% | Population Mitotic Cells (%) [4]: 82% | Population Normal (%) [4]: 95% | Population Pyknosed Nuclei (%) [4]: 66% | Population Tubulin-Different-Phenotype (%) [4]: 6% | Total Cell Count [4]: 160 | Population Apoptotic (%) [5]: 39% | Population Fragmented Nuclei (%) [5]: 17% | Population Healthy Nuclei (%) [5]: 21% | Population Hoechst High Intensity Objects (%) [5]: 14% | Population Membrane Permeable-Phenotype (%) [5]: 2% | Population Mitochondria Different-Phenotype (%) [5]: 37% | Population Mitotic Cells (%) [5]: 60% | Population Normal (%) [5]: 85% | Population Pyknosed Nuclei (%) [5]: 61% | Population Tubulin-Different-Phenotype (%) [5]: 5% | Total Cell Count [5]: 194 | Population Apoptotic (%) [6]: 27% | Population Fragmented Nuclei (%) [6]: 6% | Population Healthy Nuclei (%) [6]: 29% | Population Hoechst High Intensity Objects (%) [6]: 2% | Population Membrane Permeable-Phenotype (%) [6]: 6% | Population Mitochondria Different-Phenotype (%) [6]: 25% | Population Mitotic Cells (%) [6]: 72% | Population Normal (%) [6]: 97% | Population Pyknosed Nuclei (%) [6]: 63% | Population Tubulin-Different-Phenotype (%) [6]: 33% | Total Cell Count [6]: 207 | Population Apoptotic (%) [7]: 54% | Population Fragmented Nuclei (%) [7]: 21% | Population Healthy Nuclei (%) [7]: 16% | Population Hoechst High Intensity Objects (%) [7]: 17% | Population Membrane Permeable-Phenotype (%) [7]: 0% | Population Mitochondria Different-Phenotype (%) [7]: 82% | Population Mitotic Cells (%) [7]: 45% | Population Normal (%) [7]: 82% | Population Pyknosed Nuclei (%) [7]: 62% | Population Tubulin-Different-Phenotype (%) [7]: 17% | Total Cell Count [7]: 168 | Population Apoptotic (%) [8]: 22% | Population Fragmented Nuclei (%) [8]: 5% | Population Healthy Nuclei (%) [8]: 25% | Population Hoechst High Intensity Objects (%) [8]: 5% | Population Membrane Permeable-Phenotype (%) [8]: 7% | Population Mitochondria Different-Phenotype (%) [8]: 23% | Population Mitotic Cells (%) [8]: 77% | Population Normal (%) [8]: 94% | Population Pyknosed Nuclei (%) [8]: 68% | Population Tubulin-Different-Phenotype (%) [8]: 18% | Total Cell Count [8]: 160 | Population Apoptotic (%) [9]: 56% | Population Fragmented Nuclei (%) [9]: 25% | Population Healthy Nuclei (%) [9]: 23% | Population Hoechst High Intensity Objects (%) [9]: 16% | Population Membrane Permeable-Phenotype (%) [9]: 5% | Population Mitochondria Different-Phenotype (%) [9]: 45% | Population Mitotic Cells (%) [9]: 43% | Population Normal (%) [9]: 83% | Population Pyknosed Nuclei (%) [9]: 50% | Population Tubulin-Different-Phenotype (%) [9]: 24% | Total Cell Count [9]: 187 | Population Apoptotic (%) [10]: 40% | Population Fragmented Nuclei (%) [10]: 12% | Population Healthy Nuclei (%) [10]: 43% | Population Hoechst High Intensity Objects (%) [10]: 4% | Population Membrane Permeable-Phenotype (%) [10]: 12% | Population Mitochondria Different-Phenotype (%) [10]: 25% | Population Mitotic Cells (%) [10]: 60% | Population Normal (%) [10]: 95% | Population Pyknosed Nuclei (%) [10]: 44% | Population Tubulin-Different-Phenotype (%) [10]: 50% | Total Cell Count [10]: 213 | Population Apoptotic (%) [11]: 56% | Population Fragmented Nuclei (%) [11]: 29% | Population Healthy Nuclei (%) [11]: 13% | Population Hoechst High Intensity Objects (%) [11]: 17% | Population Membrane Permeable-Phenotype (%) [11]: 0% | Population Mitochondria Different-Phenotype (%) [11]: 66% | Population Mitotic Cells (%) [11]: 44% | Population Normal (%) [11]: 82% | Population Pyknosed Nuclei (%) [11]: 56% | Population Tubulin-Different-Phenotype (%) [11]: 11% | Total Cell Count [11]: 160 | Population Apoptotic (%) [12]: 36% | Population Fragmented Nuclei (%) [12]: 7% | Population Healthy Nuclei (%) [12]: 39% | Population Hoechst High Intensity Objects (%) [12]: 4% | Population Membrane Permeable-Phenotype (%) [12]: 9% | Population Mitochondria Different-Phenotype (%) [12]: 23% | Population Mitotic Cells (%) [12]: 63% | Population Normal (%) [12]: 95% | Population Pyknosed Nuclei (%) [12]: 52% | Population Tubulin-Different-Phenotype (%) [12]: 20% | Total Cell Count [12]: 145

CN1CCN(C(=O)C(C)(C)c2ccc(C(=O)Nc3cn4cc(-c5cc(C(C)(C)C)cc(C(C)(C)C)c5)ccc4n3)cc2)CC1 [T3-CLK-N]
Population Apoptotic (%) [1]: 14% | Population Fragmented Nuclei (%) [1]: 15% | Population Healthy Nuclei (%) [1]: 58% | Population Hoechst High Intensity Objects (%) [1]: 12% | Population Membrane Permeable-Phenotype (%) [1]: 5% | Population Mitochondria Different-Phenotype (%) [1]: 7% | Population Mitotic Cells (%) [1]: 85% | Population Normal (%) [1]: 87% | Population Pyknosed Nuclei (%) [1]: 25% | Population Tubulin-Different-Phenotype (%) [1]: 9% | Total Cell Count [1]: 642 | Population Apoptotic (%) [2]: 10% | Population Fragmented Nuclei (%) [2]: 6% | Population Healthy Nuclei (%) [2]: 84% | Population Hoechst High Intensity Objects (%) [2]: 2% | Population Membrane Permeable-Phenotype (%) [2]: 4% | Population Mitochondria Different-Phenotype (%) [2]: 13% | Population Mitotic Cells (%) [2]: 89% | Population Normal (%) [2]: 97% | Population Pyknosed Nuclei (%) [2]: 9% | Population Tubulin-Different-Phenotype (%) [2]: 21% | Total Cell Count [2]: 1407 | Population Apoptotic (%) [3]: 21% | Population Fragmented Nuclei (%) [3]: 16% | Population Healthy Nuclei (%) [3]: 46% | Population Hoechst High Intensity Objects (%) [3]: 18% | Population Membrane Permeable-Phenotype (%) [3]: 11% | Population Mitochondria Different-Phenotype (%) [3]: 13% | Population Mitotic Cells (%) [3]: 78% | Population Normal (%) [3]: 81% | Population Pyknosed Nuclei (%) [3]: 36% | Population Tubulin-Different-Phenotype (%) [3]: 30% | Total Cell Count [3]: 631 | Population Apoptotic (%) [4]: 23% | Population Fragmented Nuclei (%) [4]: 3% | Population Healthy Nuclei (%) [4]: 80% | Population Hoechst High Intensity Objects (%) [4]: 4% | Population Membrane Permeable-Phenotype (%) [4]: 4% | Population Mitochondria Different-Phenotype (%) [4]: 26% | Population Mitotic Cells (%) [4]: 76% | Population Normal (%) [4]: 95% | Population Pyknosed Nuclei (%) [4]: 15% | Population Tubulin-Different-Phenotype (%) [4]: 63% | Total Cell Count [4]: 884 | Population Apoptotic (%) [5]: 16% | Population Fragmented Nuclei (%) [5]: 12% | Population Healthy Nuclei (%) [5]: 76% | Population Hoechst High Intensity Objects (%) [5]: 10% | Population Membrane Permeable-Phenotype (%) [5]: 14% | Population Mitochondria Different-Phenotype (%) [5]: 5% | Population Mitotic Cells (%) [5]: 83% | Population Normal (%) [5]: 89% | Population Pyknosed Nuclei (%) [5]: 10% | Population Tubulin-Different-Phenotype (%) [5]: 19% | Total Cell Count [5]: 686 | Population Apoptotic (%) [6]: 4% | Population Fragmented Nuclei (%) [6]: 10% | Population Healthy Nuclei (%) [6]: 84% | Population Hoechst High Intensity Objects (%) [6]: 4% | Population Membrane Permeable-Phenotype (%) [6]: 9% | Population Mitochondria Different-Phenotype (%) [6]: 8% | Population Mitotic Cells (%) [6]: 95% | Population Normal (%) [6]: 95% | Population Pyknosed Nuclei (%) [6]: 5% | Population Tubulin-Different-Phenotype (%) [6]: 40% | Total Cell Count [6]: 1792 | Population Apoptotic (%) [7]: 27% | Population Fragmented Nuclei (%) [7]: 20% | Population Healthy Nuclei (%) [7]: 46% | Population Hoechst High Intensity Objects (%) [7]: 21% | Population Membrane Permeable-Phenotype (%) [7]: 8% | Population Mitochondria Different-Phenotype (%) [7]: 23% | Population Mitotic Cells (%) [7]: 72% | Population Normal (%) [7]: 78% | Population Pyknosed Nuclei (%) [7]: 33% | Population Tubulin-Different-Phenotype (%) [7]: 56% | Total Cell Count [7]: 614 | Population Apoptotic (%) [8]: 17% | Population Fragmented Nuclei (%) [8]: 4% | Population Healthy Nuclei (%) [8]: 88% | Population Hoechst High Intensity Objects (%) [8]: 3% | Population Membrane Permeable-Phenotype (%) [8]: 7% | Population Mitochondria Different-Phenotype (%) [8]: 37% | Population Mitotic Cells (%) [8]: 82% | Population Normal (%) [8]: 96% | Population Pyknosed Nuclei (%) [8]: 6% | Population Tubulin-Different-Phenotype (%) [8]: 82% | Total Cell Count [8]: 947
